Results: ChEMBL document CHEMBL4316598, “Synthesis, antiproliferative and apoptosis induction potential activities of novel bis(indolyl)hydrazide-hydrazone derivatives” (Bioorg Med Chem, 2019)
Activity calls are given as the source filed them. No cut-off for these calls is given here.

Key:
MCF7 [1] = test: Induction of cell cycle arrest in human MCF7 cells at 1 uM after 16 hrs by propidium iodide/RNase A staining based FACS analysis; format: functional
Summary of the method: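 Cells were seeded at 1 million cells/mL in 24-well plates and grown to 70% confluence. They were exposed at 1 µM for 16 h, washed in cold PBS, fixed in absolute ethanol and stored at −20 °C. Staining was with RNase A (20 µg/mL final) and PI (50 µg/mL final) for 30 min at 37 °C in the dark. Results are given as the percentage of cells in each cell-cycle phase by FACS.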

HeLa [2] = test: Induction of apoptosis in human HeLa cells assessed as early apoptotic cells at 1 uM after 12 hrs by annexin-V FITC/propidium iodide staining based flow cytometric analysis relative to control; format: functional
Summary of the method: (§1)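 Cells were grown in DMEM with 10% heat-inactivated FBS at 37 °C and 5% CO₂, then plated at 500,000 cells/well in 24-well plates. They were treated from a DMSO stock (DMSO ≤0.1%) for 8, 12 or 16 h. After a PBS wash, cells were resuspended in binding buffer (10 mM HEPES pH 7.4, 2.5 mM CaCl₂, 140 mM NaCl, 0.1% BSA), stained 40 min with FITC-annexin V, then with PI, and run on the flow cytometer immediately. Values are the mean of three independent experiments.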

[3] = target: T1, MAP kinase p38 (Homo sapiens) (UniProt O15264+Q15759+Q16539+P53778); test: Activation of MAPK p38 phosphorylation in human MCF7 cells assessed as increase in ratio of phosphorylated p38 to total p38 level at 5 uM by ELISA; format: cell-based
Summary of the method: (§2)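 Cell-based ELISA: HeLa or MCF-7 cells (20×10^3/well) grown overnight at 37 °C, 5% CO2, treated with 5 μM, then fixed and blocked. Probed with rabbit anti-total and anti-phospho P38, JNK or ERK1/2 (1:100), then HRP anti-rabbit IgG. Result is the phospho/total ratio; inhibitor arms use […], […] or SP600125. n=3.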

MCF7 [4] = test: Induction of ERK/MAPK signal transduction pathway in human MCF7 cells assessed as increase in c-jun level; format: cell-based
HeLa [5] = test: Induction of apoptosis in human HeLa cells assessed as increase in Mcl-1 short level at 1 to 3 uM after 24 hrs by Western blot analysis; format: functional, cell-based
Summary of the method: (§3)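 Cells were treated at 1, 3 and 5 µM for 24 h at 37 °C. Lysis was in ice-cold Triton X-100 buffer with protease and phosphatase inhibitors; nuclear proteins were extracted separately. Protein was quantified by BCA. Lysates were separated by electrophoresis, transferred to nitrocellulose and blocked in non-fat milk for 1 h. Primary antibody was applied overnight at 4 °C and secondary for 1 h at 28 °C. Detection was by enhanced chemiluminescence.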

MCF7 [6] = test: Induction of apoptosis in human MCF7 cells assessed as necrotic cells at 1 uM after 12 hrs by annexin-V FITC/propidium iodide staining based flow cytometric analysis relative to control; format: functional; summary of the method: as §1
[7] = target: T2, Tyrosine-protein phosphatase non-receptor type 1 (Homo sapiens) (UniProt P18031); test: Inhibition of recombinant human PTP1B using 6,8-difluoro-4-methylumbelliferyl phosphate fluorogenic substrate at 50 uM measured over 30 mins by fluorescence assay relative to control
T2 sequence (whole entry): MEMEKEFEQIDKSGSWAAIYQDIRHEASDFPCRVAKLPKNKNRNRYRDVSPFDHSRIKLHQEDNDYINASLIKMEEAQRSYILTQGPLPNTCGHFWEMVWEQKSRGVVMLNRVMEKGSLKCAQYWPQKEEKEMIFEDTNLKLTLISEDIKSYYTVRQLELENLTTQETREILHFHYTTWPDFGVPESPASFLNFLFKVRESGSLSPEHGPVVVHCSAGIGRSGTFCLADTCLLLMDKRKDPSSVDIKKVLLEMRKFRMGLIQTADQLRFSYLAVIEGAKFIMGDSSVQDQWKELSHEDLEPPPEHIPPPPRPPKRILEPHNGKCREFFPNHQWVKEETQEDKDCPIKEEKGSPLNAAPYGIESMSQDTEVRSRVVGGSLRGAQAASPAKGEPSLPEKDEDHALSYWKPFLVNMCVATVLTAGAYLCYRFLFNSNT
Summary of the method: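 Recombinant human PTP1B, 1.56 ng/well, in buffer of 25 mM HEPES, 50 mM NaCl, 2.5 mM EDTA, DTT and 0.01 mg/mL human albumin. Preincubated with compound for 30 min in the dark, then DiFMUP added (25 μL of 10 μM solution). Fluorescence read after 10 min (ex 360/em 465 nm). Triplicates; % inhibition relative to PTP inhibitor IV (0.16 mM) and buffer controls.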

MCF7 [8] = test: Effect on mitochondrial membrane potential in human MCF7 cells assessed as shift change at 5 uM measured over 4 hrs by Rhodamine 123 dye-based fluorescence assay; format: functional, cell-based
Summary of the method: (§4)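 Mitochondrial potential: HeLa or MCF-7 cells treated with 5 µM (final) for 1, 2, 4 and 8 h. Rhodamine 123 added, cells incubated 30 min at 37 °C, washed with PBS, and analysed by flow cytometry. Fluorescence histogram shift is compared with control.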

MCF7 [9] = test: Effect on mitochondrial membrane potential in human MCF7 cells assessed as shift change at 5 uM after 2 hrs by Rhodamine 123 dye-based fluorescence assay; format: functional, cell-based; summary of the method: as §4
HeLa [10] = test: Induction of caspase-dependent apoptosis in human HeLa cells assessed as activation of caspase-6 at 1 to 3 uM after 24 hrs by Western blot analysis; format: functional, cell-based; summary of the method: as §3
[11] = target: T1, MAP kinase p38 (Homo sapiens); test: Activation of MAPK p38 phosphorylation in human HeLa cells assessed as increase in ratio of phosphorylated p38 to total p38 level at 5 uM in presence of p38 kinase inhibitor […] by ELISA; format: cell-based; summary of the method: as §2
HeLa [12] = test: Effect on mitochondrial membrane potential in human HeLa cells assessed as shift change at 5 uM measured over 4 hrs by Rhodamine 123 dye-based fluorescence assay; format: functional, cell-based; summary of the method: as §4
[13] = target: Mitogen-activated protein kinase; ERK1/ERK2 (Homo sapiens) (UniProt P27361+P28482); test: Activation of ERK1/2 phosphorylation in human HeLa cells assessed as increase in ratio of phosphorylated ERK1/2 to total ERK1/2 level at 5 uM by ELISA; format: cell-based; summary of the method: as §2
MCF7 [14] = test: Induction of apoptosis in human MCF7 cells assessed as change in Bcl-2 level at 1 to 3 uM after 24 hrs by Western blot analysis; format: functional, cell-based; summary of the method: as §3
HeLa [15] = test: Induction of ROS generation in human HeLa cells at 5 uM after 24 hrs by CM-H2DCFDA staining-based FACS analysis; format: functional, cell-based
Summary of the method: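 CM-H2DCFDA ROS: HeLa or MCF-7 cells at 2×10^6/well in 6-well plates treated with 5 μM (final) for 12 or 24 h at 37 °C. Cells harvested, washed with PBS, stained with CM-H2DCFDA in PBS 30 min at 37 °C, washed with ice-cold PBS. Read by FACScan with 488 nm argon laser.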

MCF7 [16] = test: Induction of apoptosis in human MCF7 cells assessed as late apoptotic cells at 1 uM after 16 hrs by annexin-V FITC/propidium iodide staining based flow cytometric analysis relative to control; format: functional; summary of the method: as §1
HeLa [17] = test: Induction of apoptosis in human HeLa cells assessed as change in Bid level at 1 to 3 uM after 24 hrs by Western blot analysis; format: functional, cell-based; summary of the method: as §3

Chain of Mitogen-activated protein kinase; ERK1/ERK2 (Homo sapiens) (P27361 whole entry, looked up): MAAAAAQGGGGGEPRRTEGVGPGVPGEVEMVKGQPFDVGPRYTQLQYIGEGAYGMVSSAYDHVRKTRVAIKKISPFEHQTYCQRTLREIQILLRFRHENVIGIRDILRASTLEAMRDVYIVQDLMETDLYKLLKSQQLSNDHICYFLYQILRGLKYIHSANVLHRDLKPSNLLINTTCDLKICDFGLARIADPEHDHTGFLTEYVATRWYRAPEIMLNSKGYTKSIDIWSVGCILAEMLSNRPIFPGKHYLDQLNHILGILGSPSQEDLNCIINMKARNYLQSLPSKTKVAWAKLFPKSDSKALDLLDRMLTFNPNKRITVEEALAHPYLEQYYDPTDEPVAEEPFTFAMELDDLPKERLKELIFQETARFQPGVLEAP
Chain of Mitogen-activated protein kinase; ERK1/ERK2 (Homo sapiens) (P28482 whole entry, looked up): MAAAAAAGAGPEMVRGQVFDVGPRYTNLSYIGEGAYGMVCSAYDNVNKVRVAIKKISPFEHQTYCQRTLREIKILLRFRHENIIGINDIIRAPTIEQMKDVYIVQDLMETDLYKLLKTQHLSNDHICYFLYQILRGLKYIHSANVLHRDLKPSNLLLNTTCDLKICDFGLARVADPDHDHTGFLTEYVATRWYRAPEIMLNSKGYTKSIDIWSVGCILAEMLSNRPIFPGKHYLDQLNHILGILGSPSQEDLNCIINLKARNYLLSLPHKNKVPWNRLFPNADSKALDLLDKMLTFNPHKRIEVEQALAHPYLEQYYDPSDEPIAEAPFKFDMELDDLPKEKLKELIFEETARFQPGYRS

- Activity [3]: Active
- inhibition [7]: 48%
- Activity [11]: inactive
- Activity [13]: Active
Structure (SMILES): Cn1cc(/C=N\NC(=O)c2cn(C)c3ccc(Br)cc23)c2ccccc21
- Activity (MCF7 [1]): inactive
- Activity (HeLa [2]): 33.51%
- Activity (MCF7 [4]): Active
- Activity (HeLa [5]): Active
- Activity (MCF7 [6]): 2.61%
- Activity (MCF7 [8]): Active
- Activity (MCF7 [9]): Active
- Activity (HeLa [10]): inactive
- Activity (HeLa [12]): Active
- Activity (MCF7 [14]): inactive
- Activity (HeLa [15]): Active
- Activity (MCF7 [16]): 58.43%
- Activity (HeLa [17]): inactive
